Laboratory results: ChEMBL document CHEMBL3632513, “Synthesis of donepezil-based multifunctional agents for the treatment of Alzheimer's disease” (Bioorg Med Chem Lett, 2015)
Values after ≈ are worked out from the molar mass of the structure shown. Active and inactive are the calls of the source. No cut-off for these calls is given here.

Columns and labels:
Cholinesterase = Cholinesterase (Equus caballus, UniProt P81908); assay: Inhibition of equine serum BuChE using butyrylthiocholine iodide as substrate preincubated for 15 mins by Ellman's method
Acetylcholinesterase = Acetylcholinesterase (Electrophorus electricus, UniProt O42275); assay: Inhibition of electric eel AChE using acetylthiocholine iodide as substrate preincubated for 15 mins by Ellman's method
[1] = Antioxidant activity assessed as DPPH scavenging activity at 10 to 60 ug/ml after 30 mins
[2] = Lipophilicity, log P of the compound by […]; type: physicochemical; conditions: octanol/water
[3] = Selectivity ratio of IC50 for equine BuChE to IC50 for electric eel AChE
Procedure, shortened: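 Both IC50 values come from Ellman's method, using AChE from electric eel and BuChE from equine serum. Selectivity for AChE is calculated as IC50(BuChE)/IC50(AChE).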

[4] = molecular target: Amyloid-beta precursor protein (Homo sapiens) (UniProt P05067); assay: Inhibition of self-induced amyloid beta (1-42) aggregation (unknown origin) at 25 uM after 48 hrs by thioflavin T fluorescence method
Procedure, shortened: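 Thioflavin T fluorometric assay of self-induced Aβ1–42 aggregation, with test compounds and the curcumin reference each at 25. Results are reported as percent inhibition of aggregation.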

[5] = molecular target: Cholinesterase (Equus caballus) (UniProt P81908); assay: Mixed-type of inhibition in equine BuChE at 10 to 40 uM by Lineweaver-Burk plot method
[6] = molecular target: Cholinesterase (Equus caballus) (UniProt P81908); assay: Non-competitive inhibition in equine BuChE at 10 to 40 uM by Lineweaver-Burk plot method
[7] = Metal chelating activity of the compound assessed as Zn2+ complex formation after 20 mins by UV-vis spectrophotometry; type: physicochemical
[8] = molecular target: Acetylcholinesterase (Electrophorus electricus) (UniProt O42275); assay: Mixed-type of inhibition in electric eel AChE at 0.5 to 2 uM by Lineweaver-Burk plot method
Chain of Acetylcholinesterase (Electrophorus electricus) (O42275 24-633 limits assumed): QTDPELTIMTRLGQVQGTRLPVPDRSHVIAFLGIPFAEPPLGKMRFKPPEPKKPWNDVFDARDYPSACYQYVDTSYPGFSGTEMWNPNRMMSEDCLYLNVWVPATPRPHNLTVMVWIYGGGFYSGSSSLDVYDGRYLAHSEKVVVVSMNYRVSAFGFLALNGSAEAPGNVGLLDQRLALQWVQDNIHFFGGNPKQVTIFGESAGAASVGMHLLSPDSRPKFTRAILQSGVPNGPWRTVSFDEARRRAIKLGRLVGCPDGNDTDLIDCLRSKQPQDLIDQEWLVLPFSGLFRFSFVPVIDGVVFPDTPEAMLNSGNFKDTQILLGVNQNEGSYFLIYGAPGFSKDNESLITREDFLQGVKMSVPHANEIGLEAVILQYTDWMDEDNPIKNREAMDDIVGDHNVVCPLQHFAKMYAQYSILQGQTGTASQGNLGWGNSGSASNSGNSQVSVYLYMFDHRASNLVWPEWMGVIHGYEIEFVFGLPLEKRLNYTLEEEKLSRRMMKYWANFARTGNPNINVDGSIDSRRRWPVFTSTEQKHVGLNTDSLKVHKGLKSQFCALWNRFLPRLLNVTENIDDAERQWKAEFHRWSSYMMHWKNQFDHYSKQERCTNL

Chain of Amyloid-beta precursor protein (Homo sapiens) (P05067 whole entry): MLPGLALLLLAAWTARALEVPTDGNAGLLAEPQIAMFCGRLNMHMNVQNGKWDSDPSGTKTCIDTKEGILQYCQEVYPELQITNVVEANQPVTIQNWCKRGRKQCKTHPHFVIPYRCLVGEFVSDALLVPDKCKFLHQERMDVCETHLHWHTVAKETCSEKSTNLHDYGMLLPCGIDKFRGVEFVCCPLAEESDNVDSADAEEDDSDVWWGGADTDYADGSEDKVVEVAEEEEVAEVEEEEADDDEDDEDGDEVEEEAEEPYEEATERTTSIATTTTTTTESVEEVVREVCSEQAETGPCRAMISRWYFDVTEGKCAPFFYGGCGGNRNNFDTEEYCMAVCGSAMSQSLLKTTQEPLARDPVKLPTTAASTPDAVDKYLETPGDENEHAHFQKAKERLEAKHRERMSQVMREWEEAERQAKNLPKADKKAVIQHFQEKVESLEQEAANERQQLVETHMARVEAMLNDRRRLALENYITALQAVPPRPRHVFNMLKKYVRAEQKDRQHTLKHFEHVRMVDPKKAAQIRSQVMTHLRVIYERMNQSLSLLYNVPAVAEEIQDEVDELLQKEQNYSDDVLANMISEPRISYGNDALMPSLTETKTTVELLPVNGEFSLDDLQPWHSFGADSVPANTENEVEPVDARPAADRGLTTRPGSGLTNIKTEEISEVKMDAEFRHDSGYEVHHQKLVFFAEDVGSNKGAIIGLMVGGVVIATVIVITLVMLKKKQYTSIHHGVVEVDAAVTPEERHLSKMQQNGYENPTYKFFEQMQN
Chain of Cholinesterase (P81908 whole entry): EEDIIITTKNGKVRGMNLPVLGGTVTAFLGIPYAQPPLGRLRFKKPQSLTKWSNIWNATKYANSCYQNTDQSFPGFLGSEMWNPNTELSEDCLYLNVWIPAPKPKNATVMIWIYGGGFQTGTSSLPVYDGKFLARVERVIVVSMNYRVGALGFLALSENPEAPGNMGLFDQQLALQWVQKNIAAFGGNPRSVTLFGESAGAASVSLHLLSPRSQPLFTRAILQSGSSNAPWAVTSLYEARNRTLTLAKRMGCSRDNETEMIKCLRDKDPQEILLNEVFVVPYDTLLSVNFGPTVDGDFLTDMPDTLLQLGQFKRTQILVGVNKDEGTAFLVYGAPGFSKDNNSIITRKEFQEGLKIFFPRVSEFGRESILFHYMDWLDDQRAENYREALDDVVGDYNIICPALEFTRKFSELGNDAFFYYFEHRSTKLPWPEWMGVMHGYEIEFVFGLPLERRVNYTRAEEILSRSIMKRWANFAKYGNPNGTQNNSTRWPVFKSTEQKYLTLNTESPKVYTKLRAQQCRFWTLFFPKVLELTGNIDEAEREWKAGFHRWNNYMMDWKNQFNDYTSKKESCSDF
Chain of Acetylcholinesterase (O42275 whole entry): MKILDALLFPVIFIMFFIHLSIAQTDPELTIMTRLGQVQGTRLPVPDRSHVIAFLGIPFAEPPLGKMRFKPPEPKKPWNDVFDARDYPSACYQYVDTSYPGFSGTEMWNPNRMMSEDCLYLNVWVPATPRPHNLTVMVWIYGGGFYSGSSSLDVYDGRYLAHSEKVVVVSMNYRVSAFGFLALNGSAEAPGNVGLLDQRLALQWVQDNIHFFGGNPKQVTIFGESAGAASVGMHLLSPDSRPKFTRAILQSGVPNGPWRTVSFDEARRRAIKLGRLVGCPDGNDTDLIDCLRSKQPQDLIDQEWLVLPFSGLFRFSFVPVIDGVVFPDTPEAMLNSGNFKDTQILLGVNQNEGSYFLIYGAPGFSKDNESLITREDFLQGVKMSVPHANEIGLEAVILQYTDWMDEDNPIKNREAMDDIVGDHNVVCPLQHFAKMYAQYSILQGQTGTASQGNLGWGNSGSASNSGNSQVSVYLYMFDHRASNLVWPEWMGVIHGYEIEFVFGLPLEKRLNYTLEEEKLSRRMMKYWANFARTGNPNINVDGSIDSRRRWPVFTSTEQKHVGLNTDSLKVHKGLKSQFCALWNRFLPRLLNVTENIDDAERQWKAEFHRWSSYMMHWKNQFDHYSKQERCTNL
Chain of Cholinesterase (Equus caballus) (P81908 whole entry): as the sequence (P81908 whole entry) above

Compound | IC50 (Cholinesterase) [µM] | IC50 (Acetylcholinesterase) [µM] | IC50 [1] [mg/L] | logP [2] | Ratio IC50 [3] | inhibition [4] [%] | inhibition [5] | inhibition [6] | Activity [7] | inhibition [8]
COc1cc2c(cc1OC)C(=O)C(C(=O)Nc1ccc(F)cc1)C2 (centres undefined) | 2.65 | 0.11 | 54.96 (≈ 167 µM) | 2.36 | 24.1 | 45.4 | – | – | – | –
COc1cc2c(cc1OC)C(=O)C(C(=O)Nc1ccccc1)C2 (centres undefined) | 3.15 | 0.92 | 61.28 (≈ 197 µM) | 2.2 | 3.4 | 14.3 | – | – | – | –
CCOc1ccccc1NC(=O)C1Cc2cc(OC)c(OC)cc2C1=O (centres undefined) | 6.62 | 0.77 | 63.67 (≈ 179 µM) | 2.42 | 8.6 | 38.1 | – | – | – | –
Cc1c(C)c2c(c(C)c1O)CC[C@@](C)(CCC[C@H](C)CCC[C@H](C)CCCC(C)C)O2 [ALPHA-TOCOPHEROL] | – | – | 31.74 (≈ 73.7 µM) | – | – | – | – | – | – | –
COc1cc2c(cc1OC)C(=O)C(C(=O)Nc1ccc(C)cc1)C2 (centres undefined) | 2.5 | 0.84 | 67.82 (≈ 208 µM) | 2.69 | 3.2 | 26.8 | – | – | – | –
COc1cc2c(cc1OC)C(=O)C(C(=O)Nc1ccccc1Cl)C2 (centres undefined) | 7.1 | 0.3 | 65.92 (≈ 191 µM) | 2.76 | 23.7 | 40.4 | – | – | – | –
CCc1cccc(NC(=O)C2Cc3cc(OC)c(OC)cc3C2=O)c1 (centres undefined) | 2.98 | 0.67 | 64.11 (≈ 189 µM) | 3.11 | 4.4 | 27.4 | – | – | – | –
COc1cc2c(cc1OC)C(=O)C(C(=O)Nc1ccccc1Br)C2 (centres undefined) | 3.4 | 0.12 | 65.44 (≈ 168 µM) | 3.03 | 28.3 | 52.8 | – | – | – | –
COc1cccc(NC(=O)C2Cc3cc(OC)c(OC)cc3C2=O)c1 (centres undefined) | 2.1 | 0.54 | 38.94 (≈ 114 µM) | 2.08 | 3.9 | 30.2 | Active | Active | Active | –
COc1cc2c(cc1OC)C(=O)C(C(=O)Nc1cccc(Br)c1)C2 (centres undefined) | 2.43 | 0.33 | 58.88 (≈ 151 µM) | 3.03 | 7.4 | 31.9 | – | – | – | –
COc1cc2c(cc1OC)C(=O)C(C(=O)Nc1ccc(Cl)cc1)C2 (centres undefined) | 4.4 | 0.5 | 56.76 (≈ 164 µM) | 2.76 | 8.8 | 38.2 | – | – | – | –
COc1ccc(NC(=O)C2Cc3cc(OC)c(OC)cc3C2=O)cc1 (centres undefined) | 2.9 | 0.53 | 49.47 (≈ 145 µM) | 2.08 | 5.5 | 34.5 | – | – | – | –
CCc1ccc(NC(=O)C2Cc3cc(OC)c(OC)cc3C2=O)cc1 (centres undefined) | 2.96 | 0.65 | 76.15 (≈ 224 µM) | 3.11 | 4.6 | 32.1 | – | – | – | –
COc1cc2c(cc1OC)C(=O)C(C(=O)Nc1cccc(F)c1)C2 (centres undefined) | 2.25 | 0.247 | 58.11 (≈ 176 µM) | 2.36 | 9.1 | 38.7 | – | – | – | –
Cc1c(C)c2c(c(C)c1O)CCC(C)(C(=O)O)O2 (centres undefined) [TROLOX] | – | – | 20.87 (≈ 83.4 µM) | – | – | – | – | – | – | –
COc1ccccc1NC(=O)C1Cc2cc(OC)c(OC)cc2C1=O (centres undefined) | 4.81 | 0.7 | 45.76 (≈ 134 µM) | 2.08 | 6.9 | 25.6 | – | – | – | –
COc1cc2c(cc1OC)C(=O)C(C(=O)Nc1ccccc1C)C2 (centres undefined) | 3.06 | 0.36 | 43.74 (≈ 134 µM) | 2.69 | 8.5 | 40.3 | – | – | – | –
CCOc1ccc(NC(=O)C2Cc3cc(OC)c(OC)cc3C2=O)cc1 (centres undefined) | 2.61 | 0.58 | 48.16 (≈ 136 µM) | 2.42 | 4.5 | 40.8 | – | – | – | –
COc1cc2c(cc1OC)C(=O)C(C(=O)Nc1cccc(Cl)c1)C2 (centres undefined) | 2.24 | 0.47 | 76.32 (≈ 221 µM) | 2.76 | 4.8 | 37.4 | – | – | – | –
COc1cc2c(cc1OC)C(=O)C(C(=O)Nc1ccc(Br)cc1)C2 (centres undefined) | 3.66 | 0.14 | 72.14 (≈ 185 µM) | 3.03 | 26.1 | 47.6 | – | – | – | –
COc1cc2c(cc1OC)C(=O)C(C(=O)Nc1cccc(C)c1)C2 (centres undefined) | 2.24 | 0.77 | 55.83 (≈ 172 µM) | 2.69 | 2.9 | 19.1 | – | – | – | –
COc1cc2c(cc1OC)C(=O)C(C(=O)Nc1ccccc1F)C2 (centres undefined) | 3.21 | 0.08 | 75.68 (≈ 230 µM) | 2.36 | 40.1 | 55.3 | – | – | Active | Active
CCOc1cccc(NC(=O)C2Cc3cc(OC)c(OC)cc3C2=O)c1 (centres undefined) | 3.87 | 0.78 | 44.89 (≈ 126 µM) | 2.42 | 5 | 28.3 | – | – | – | –
CCc1ccccc1NC(=O)C1Cc2cc(OC)c(OC)cc2C1=O (centres undefined) | 6.29 | 0.86 | 55 (≈ 162 µM) | 3.11 | 7.3 | 21.8 | – | – | – | –
